For 15 compounds, inhibition and Activity results are on record in ChEMBL document CHEMBL1800053, “Concise synthesis and antiangiogenic activity of artemisinin-glycolipid hybrids on chorioallantoic membranes” (Bioorg Med Chem Lett, 2010).

The structures appear in SMILES notation.

The species entered for one series is Gallus gallus. Nature of the series: Antiangiogenesis activity against fertilized chicken egg chorioallantoic membrane assessed as inhibition of neovascularization at 2.5 nmol/egg by CAM vessel development assay relative to control. In kind it is functional, tissue-based. An outline of the steps: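 Fertilized chicken eggs incubated at 37 °C, 80–90% relative humidity. Day 3: window opened after removing 2 ml albumin. Day 5: sample loaded on a quarter-size coverslip placed on the CAM of each embryo, 2.5 nmol/egg. Scored as positive eggs out of 10 tested, graded inhibition effect, and % inhibition of vessel development relative to control.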

Series [1] can be described thus: Embryotoxicity in fertilized chicken embryo at 2.5 nmol/egg. In kind it is toxicity, Gallus gallus.

The inhibition is the change of the read-out against control, counted positive when it falls. Regarding `C=CCCCC[C@@H](C)O[C@@H]1O[C@@H](C)[C@H](O)C[C@H]1OC(=O)C[C@H]1O[C@@H]2O[C@@]3(C)CC[C@H]4[C@H](C)CC[C@@H]([C@H]1C)[C@@]24OO3`, the inhibition in the series filed under Gallus gallus came out at 50%. This compound returned an Activity in series [1] of 50%.

For the compound `O=C1CC[C@H](N2C(=O)c3ccccc3C2=O)C(=O)N1`, the inhibition in the series filed under Gallus gallus worked out at 40%. The Activity result in series [1] is reported as “Toxic”.

For the compound `C[C@@H]1CC[C@H]2[C@@H](C)C(=O)O[C@@H]3O[C@@]4(C)CC[C@@H]1[C@]32OO4` [ARTEMISININ], the inhibition in the series filed under Gallus gallus came to 30%. In series [1], the Activity entry is “Non-toxic”.

`C[C@H]1[C@@H](CCCOC(=O)CCCC[C@H](C)O[C@@H]2O[C@@H](C)[C@H](O)C[C@H]2O)O[C@@H]2O[C@@]3(C)CC[C@H]4[C@H](C)CC[C@@H]1[C@@]24OO3`: in the series filed under Gallus gallus, the inhibition stood at 60%. The Activity result in series [1] is reported as “Toxic”.

Take `C[C@H]1[C@@H](CCOC(=O)CCCC[C@H](C)O[C@@H]2O[C@@H](C)[C@H](O)C[C@H]2O)O[C@@H]2O[C@@]3(C)CC[C@H]4[C@H](C)CC[C@@H]1[C@@]24OO3`: the inhibition in the series listed under Gallus gallus is 60%. Also, in series [1], the Activity entry was “Toxic”.

For the compound `C[C@H]1[C@@H](CCCOC(=O)CCCC[C@H](C)O[C@@H]2O[C@@H](C)[C@H](OC(=O)c3ccccc3)C[C@H]2OC(=O)c2ccccc2)O[C@@H]2O[C@@]3(C)CC[C@H]4[C@H](C)CC[C@@H]1[C@@]24OO3`, in the series listed under Gallus gallus, the inhibition amounted to 80%. Also, the Activity result in series [1] is given as “Non-toxic”.

Regarding `C=CCCCC[C@@H](C)O[C@@H]1O[C@@H](C)[C@H](OC(=O)C[C@H]2O[C@@H]3O[C@@]4(C)CC[C@H]5[C@H](C)CC[C@@H]([C@H]2C)[C@@]35OO4)C[C@H]1O`, in the series listed under Gallus gallus, the inhibition amounted to 70%. Further, the Activity result in series [1] is given as “Toxic”.

Turning to `C[C@H]1[C@@H](CC(=O)OCCCCC[C@@H](C)O[C@@H]2O[C@@H](C)[C@H](OCc3ccccc3)C[C@H]2OCc2ccccc2)O[C@@H]2O[C@@]3(C)CC[C@H]4[C@H](C)CC[C@@H]1[C@@]24OO3`, the inhibition in the series listed under Gallus gallus was 50%. The Activity result in series [1] was “Toxic”.

In the case of `CO[C@@H]1[C@H](OC(=O)/C=C/C=C/C=C/C=C/C(=O)O)CC[C@]2(CO2)[C@H]1[C@@]1(C)O[C@@H]1CC=C(C)C` [FUMAGILLIN], in the series filed under Gallus gallus, the inhibition was 40%. Besides, the Activity entry in series [1] was “Toxic”.

Consider `C[C@H]1[C@@H](CC(=O)OCCCCC[C@@H](C)O[C@@H]2O[C@@H](C)[C@H](O)C[C@H]2O)O[C@@H]2O[C@@]3(C)CC[C@H]4[C@H](C)CC[C@@H]1[C@@]24OO3`, for which the inhibition in the series listed under Gallus gallus came out at 100%. For the same compound, in series [1], the Activity result was “Non-toxic”.

As to `C[C@H]1[C@@H](CC(=O)O[C@@H]2C[C@@H](O)[C@H](C)O[C@H]2O[C@H](C)CCCCCO)O[C@@H]2O[C@@]3(C)CC[C@H]4[C@H](C)CC[C@@H]1[C@@]24OO3`, the inhibition in the series listed under Gallus gallus was 50%. The Activity result in series [1] is reported as “Non-toxic”.

For `C[C@H]1[C@@H](OC(=O)CCCC[C@H](C)O[C@@H]2O[C@@H](C)[C@H](OC(=O)c3ccccc3)C[C@H]2OC(=O)c2ccccc2)O[C@@H]2O[C@@]3(C)CC[C@H]4[C@H](C)CC[C@@H]1[C@@]24OO3`, in the series filed under Gallus gallus, the inhibition turned out to be 10%. The Activity result in series [1] was “Toxic”.

As to `C[C@H]1[C@@H](OC(=O)CCCC[C@H](C)O[C@@H]2O[C@@H](C)[C@H](O)C[C@H]2O)O[C@@H]2O[C@@]3(C)CC[C@H]4[C@H](C)CC[C@@H]1[C@@]24OO3`, in the series filed under Gallus gallus, the inhibition came out at 50%. Also, in series [1], the Activity result is listed as “Toxic”.

Regarding `C[C@H](CCCCC(=O)O)O[C@@H]1O[C@@H](C)[C@H](O)C[C@H]1O` [DAUMONE], in the series filed under Gallus gallus, the inhibition is 70%. Besides, the Activity entry in series [1] is recorded as “Non-toxic”.

Consider `C[C@H]1[C@@H](CCOC(=O)CCCC[C@H](C)O[C@@H]2O[C@@H](C)[C@H](OC(=O)c3ccccc3)C[C@H]2OC(=O)c2ccccc2)O[C@@H]2O[C@@]3(C)CC[C@H]4[C@H](C)CC[C@@H]1[C@@]24OO3`, for which, in the series listed under Gallus gallus, the inhibition is 60%. Moreover, the Activity result in series [1] is “Toxic”.
